The source of these data is article PMC12433486 (Redox Biology, 2025).

Molecules are shown by their SMILES. Converted amounts (≈) assume the structure as drawn. Positions of bridges follow the written chain, without caps; N, C: chain ends. Non-standard residues stand in square brackets, D forms with d. Residues, ends and D or L forms follow the SMILES beside them. *: point of attachment. Heptanoyl(6-Me) = CC(C)CCCCC(=O)*; Dab = NCC[C@H](N)C(=O)O

For assay [1], the system named is CRKP. The assay is described as follows: MIC, broth microdilution. It is filed as cell-based, Klebsiella pneumonia. The conditions noted are these: 24 h; for MIC, CRKP: gold complexes and antibiotics; for MIC: Klebsiella pneumoniae, read-out: MIC, CRKP. A digest of the protocol: (§1)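 Broth microdilution per CLSI guidelines in 96-well plates with test compound, incubated at 37 °C for 24 h. Growth was read on a microplate reader.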

The next assay relates to CRKP (Clinical). The assay is described as follows: MIC, broth microdilution. It is filed as cell-based, Klebsiella pneumonia. The conditions noted are these: 24 h; for MIC, CRKP (Clinical): gold complexes and antibiotics; for MIC: Klebsiella pneumoniae, read-out: MIC, CRKP (Clinical). The procedure, abridged: as §1
The test system of a further assay is CRAB (Clinical). The assay is described as follows: MIC, broth microdilution. It counts as cell-based. The conditions noted are these: 24 h; for MIC, CRAB (Clinical): gold complexes and antibiotics; for MIC: read-out: MIC, CRAB (Clinical). A digest of the protocol:
as §1
On the technique in general: Broth dilution looks for growth in wells or tubes with falling amounts of substance.

In the next assay the test system is CRPA. The assay is described as follows: MIC, broth microdilution. It is filed as cell-based, Pseudomonas aeruginosa. The conditions noted are these: 24 h; for MIC, CRPA: gold complexes and antibiotics; for MIC: Pseudomonas aeruginosa, read-out: MIC, CRPA. A digest of the protocol: as §1
The next assay concerns CRPA (Clinical). The assay is described as follows: MIC, broth microdilution. It counts as cell-based, Pseudomonas aeruginosa. The following applies: 24 h; for MIC, CRPA (Clinical): gold complexes and antibiotics; for MIC: Pseudomonas aeruginosa, read-out: MIC, CRPA (Clinical). The procedure, abridged: as §1
The next assay relates to CREC. The assay is described as follows: MIC, broth microdilution. It is filed as cell-based, Escherichia coli. The following applies: 24 h; for MIC, CREC: gold complexes and antibiotics; for MIC: Escherichia coli, read-out: MIC, CREC. The procedure, abridged: as §1
The test system of another assay is CREC (Clinical). The assay is described as follows: MIC, broth microdilution. It counts as cell-based, Escherichia coli. The following applies: 24 h; for MIC, CREC (Clinical): gold complexes and antibiotics; for MIC: Escherichia coli, read-out: MIC, CREC (Clinical). A digest of the protocol:
as §1

The test system of another assay is VISA. The assay is described as follows: MIC, broth microdilution. It counts as cell-based, Staphylococcus aureus. The following applies: gold complexes and antibiotics, 24 h. The procedure, abridged: as §1
Assay [2] concerns CRKP. The assay is described as follows: Checkerboard microdilution assay. It counts as cell-based, Klebsiella pneumonia. The conditions noted are these: for MIC of antibiotic: antibiotic alone; for FIC index (Au10): antibiotic in combination with Au10, CRKP; for FIC index (Au17): antibiotic in combination with Au17, CRKP; for FIC index (Auranofin): antibiotic in combination with auranofin. The procedure, abridged: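 Checkerboard: overnight cultures diluted 1000-fold, regrown to mid-log phase (OD600 0.6), diluted per CLSI and seeded in 96-well plates. Varying concentrations of gold test compound combined with varying antibiotic concentrations. Incubated 37 °C for 24 h, growth read at OD600. FICI calculated by a previously described method.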

Assay [3] relates to CRKP. The assay is described as follows: Time-killing assay. It is filed as cell-based, Klebsiella pneumonia. The following applies: 0-80 μM. The procedure, abridged: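 Overnight CRKP culture diluted 2000-fold and grown to OD600 0.4–0.6, then diluted to OD600 0.1 and plated in 96-well format. Test compound added at 0, 10, 20, 40 or 80 μM. Growth read hourly by microplate reader for 12 h.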

A further assay has as its system cellular TrxR in CRKP. The assay is described as follows: Cellular TrxR activity assay. The conditions noted are these: read-out: IC50, cellular TrxR; CRKP treated 4 h, TrxR assay kit. It is filed as cell-based, Klebsiella pneumonia. The procedure, abridged:
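Overnight CRKP culture diluted and regrown to mid-log phase (OD600 0.6). Suspensions exposed to test compound at 0, 2.5, 5, 10 or 20 μM for 4 h. Cellular TrxR activity measured with a commercial TrxR activity kit.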

For a further assay, the system named is recombinant CRKP TrxR. The assay is described as follows: Inhibition of recombinant CRKP TrxR. It is filed as biochemical, Klebsiella pneumonia. The conditions noted are these: read-out: IC50, recombinant CRKP TrxR; DTNB reduction assay. The procedure, abridged: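 TrxR activity read by DTNB reduction assay (NADPH plus DTNB, A412 change over 5 min at 37 °C). Ki came from varying DTNB 0–2 mM and test compound 0–40 μM, fitted to a competitive inhibition model. Reversibility: NADPH-prereduced enzyme (100 μM, 10 min) was treated with 30 μM compound for 30 min, then NAP-5 desalted. Alternatively, after 30 min RT exposure, enzyme was dialysed 4 h at 4 °C (15,000 Da cutoff).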

Another assay concerns cellular GR in CRKP. The assay is described as follows: Cellular GR activity assay. It counts as cell-based, Klebsiella pneumonia. The following applies: CRKP treated 4 h, GR assay kit. A digest of the protocol:
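CRKP overnight culture diluted and regrown to mid-log phase (OD600 0.6), then treated with test compound. Cellular glutathione reductase activity measured with a commercial GR activity kit.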

Another assay has as its system recombinant CRKP GR. The assay is described as follows: Inhibition of recombinant CRKP GR. It counts as biochemical, Klebsiella pneumonia. The procedure, abridged: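 Purified CRKP GR (final 2 nM) in 50 mM Tris-HCl pH 7.5 with 2 mM EDTA was preincubated with test compound at 37 °C for 30 min. GSSG and NADPH were then added, with A340 read at 10 s and after 5 min at 37 °C. Ki came from varying GSSG 0–5 mM and compound 0–20 μM under a competitive model. Reversibility: 30 min RT exposure, then NAP-5 desalting (1 mM GSSG, 300 μM NADPH) or 4 °C, 4 h dialysis (15,000 Da cutoff).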

The test system of assay [4] is CRKP. The assay is described as follows: Intracellular superoxide radical detection. It counts as cell-based, Klebsiella pneumonia. The conditions noted are these: 4 h. A digest of the protocol:
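Mid-log CRKP (OD600 0.6) loaded with DHE for 20 min at 37 °C with shaking, treated with test compound at 0, 10, 20 or 40 μM for 4 h, and washed three times in ice-cold PBS. Flow cytometry collected 100,000 cells. For HPLC, cells at OD600 0.3 took up 20 μM DHE for 20 min, were exposed to 0 or 80 μM for 4 h and washed, with synthesized 2-OH E+ as reference.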

Assay [5] deals with CRKP. The assay is described as follows: Cell membrane integrity. It counts as cell-based, Klebsiella pneumonia. The following applies: 0-40 μM, 4 h, vs control. A digest of the protocol: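 Membrane integrity read from PI uptake: CRKP exposed to test compound at 0, 10, 20 or 40 μM, then analysed by single-parameter flow cytometry collecting 100,000 cells per sample.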
The test system of another assay is DNA from CRKP. The assay is described as follows: DNA degradation assay. Also noted: species or system Klebsiella pneumonia. The conditions noted are these: purified CRKP DNA, 30 min. A digest of the protocol:
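Genomic DNA extracted from CRKP with a kit and checked by micro-spectrophotometry and agarose gel. DNA mixed with varying concentrations of test compound on ice for 30 min, also with 10 mM H2O2 for 30 min. DNA (30 ng/μL) additionally incubated with 40 μM for 2 h on ice. Degradation read by EB-stained polyacrylamide gel electrophoresis.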

Assay [6] has as its system CRKP. The assay is described as follows: Murine peritonitis infection model. It counts as in vivo, BALB/c mice. The conditions noted are these: six mice per group, treated 1 h after i.p. CRKP. A digest of the protocol:
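Female BALB/c mice (18–20 g) randomized, six per group, and given 200 μL CRKP suspension i.p. Treatment began 1 h after infection: saline/PBS control, comparator antibiotic or test compound. Survival recorded over 48 h.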

Turning to `COc1ccc2ccc([O-])c(C=NC3CCCCC3N=Cc3cc(F)ccc3[O-])c2c1.F[P-](F)(F)(F)(F)F.[Au+3]` [Au4, [1-((E)-(((1S,2R)-2-(((E)-5-fluoro-2-hydroxybenzylidene)amino)cyclohexyl)imino)methyl)-7-methoxynaphthalen-2-ol] Au(III) hexafluorophosphate], in the assay on CRKP [1], the “MIC, CRKP” value is 10 µM. Further, the “MIC, CRKP (Clinical)” value against CRKP (Clinical) was determined as 10 µM. Also, the “MIC, CRAB (Clinical)” value against CRAB (Clinical) was greater than 20 µM. Besides, the “MIC, CRPA” value with CRPA is greater than 20 µM. The “MIC, CRPA (Clinical)” value against CRPA (Clinical) is greater than 20 µM. In addition, in the assay on CREC, the “MIC, CREC” value is 20 µM. Moreover, the “MIC, CREC (Clinical)” value against CREC (Clinical) amounted to 20 µM. In the assay on VISA, the “MIC, VISA” value was greater than 20 µM.

By IC50 is commonly meant the concentration that inhibits the measured activity by half. For `CC(=O)OC[C@H]1O[C@@H]([S-])[C@H](OC(C)=O)[C@@H](OC(C)=O)[C@@H]1OC(C)=O.CCP(CC)CC.[Au+]` [Auranofin], in the assay on CRKP [1], the “MIC, CRKP” value was greater than 20 µM. The “MIC, CRKP (Clinical)” value in the assay with CRKP (Clinical) is greater than 20 µM. In the assay with CRAB (Clinical), the “MIC, CRAB (Clinical)” value was 20 µM. Further, the “MIC, CRPA” value in the assay with CRPA is greater than 20 µM. Moreover, the “MIC, CRPA (Clinical)” value in the assay on CRPA (Clinical) was greater than 20 µM. In addition, the “MIC, CREC” value with CREC was greater than 20 µM. The “MIC, CREC (Clinical)” value in the assay with CREC (Clinical) was greater than 20 µM. For the same molecule, the “MIC, VISA” value with VISA was determined as 0.5 µM. Further, in the assay on CRKP [2] (checkerboard, CRKP), the “interaction with cefepime or meropenem” value is given as “did not exhibit any synergistic interaction”. In the assay on CRKP [3], the “bacterial growth over 12 h” value is listed as “only a marginal inhibitory effect”. Besides, the IC50 with cellular TrxR in CRKP stood at 11.6 µM; in the assay with recombinant CRKP TrxR it was 27.2 µM. In addition, the “IC50, cellular GR” value with cellular GR in CRKP was “did not show any inhibitory effects”. Further, in the assay on recombinant CRKP GR, the “inhibition of recombinant GR at 40 μM” value is on record as “did not exhibit inhibitory effects”. For the same molecule, in the assay with CRKP [4] (80 μM), the “2-OH E+ formation (HPLC)” value was “no detectable 2-OH E^+”. Moreover, the “intracellular ROS (superoxide, DHE probe)” value in the assay with CRKP [4] (10, 20, 40 μM, vs control) is listed as “did not induce ROS generation”. Moreover, the “PI red fluorescence intensity (membrane integrity)” value in the assay with CRKP [5] was “did not show a significant difference”. Besides, the “DNA degradation (gel electrophoresis)” value in the assay with DNA from CRKP was “did not demonstrate DNA degradation effect”.

`CO/N=C(\C(=O)N[C@@H]1C(=O)N2C(C(=O)[O-])=C(C[N+]3(C)CCCC3)CS[C@H]12)c1csc(N)n1` [Cefepime]: in the assay on CRKP [2] (Au10 2 μM, CRKP), the “MIC of antibiotic in the presence of Au10” value is 5 µM. Moreover, in the assay on CRKP [2] (CRKP), the MIC of antibiotic was determined as 20 µM and the “FIC index (Auranofin)” value is 0.525. Besides, in the assay with CRKP [2], the “FIC index (Au10)” value stood at 0.45 and the “FIC index (Au17)” value worked out at 0.70.

In general, MIC refers to the least concentration at which growth counts as inhibited. For the molecule `CC(C)CCCCC(=O)N[C@@H](CCN)C(=O)N[C@H](C(=O)N[C@@H](CCN)C(=O)N[C@H]1CCNC(=O)[C@H]([C@@H](C)O)NC(=O)[C@H](CCN)NC(=O)[C@H](CCN)NC(=O)[C@H](CC(C)C)NC(=O)[C@@H](CC(C)C)NC(=O)[C@H](CCN)NC1=O)[C@@H](C)O` [Colistin B] ({Heptanoyl(6-Me)}-[Dab]T[Dab][Dab][Dab][dL]L[Dab][Dab]T; lactam 4-C), the MIC with CRKP [1] was 50 µM (≈ 57.8 µg/mL); in the assay on CRKP (Clinical), 100 µM (≈ 116 µg/mL); in the assay with CRAB (Clinical) it was 3 µM (≈ 3.47 µg/mL); in the assay with CRPA, 3 µM (≈ 3.47 µg/mL); with CRPA (Clinical), 3 µM (≈ 3.47 µg/mL); with CREC, 1 µM (≈ 1.16 µg/mL). The MIC in the assay on CREC (Clinical) is 1 µM (≈ 1.16 µg/mL). Also, the “mice surviving more than 24 h” value in the assay on CRKP [6] was “no mice”.

For `C[C@@H](O)[C@H]1C(=O)N2C(C(=O)O)=C(SCCN=CN)C[C@H]12` [Imipenem], the MIC was 200 µM (≈ 59.9 µg/mL) in the assay on CRKP [1]; 100 µM (≈ 29.9 µg/mL) with CRKP (Clinical); 200 µM (≈ 59.9 µg/mL) with CRAB (Clinical); 200 µM (≈ 59.9 µg/mL) in the assay with CRPA; 100 µM (≈ 29.9 µg/mL) in the assay with CRPA (Clinical); 50 µM (≈ 15 µg/mL) with CREC. For the same molecule, the MIC in the assay on CREC (Clinical) was determined as 100 µM (≈ 29.9 µg/mL).

Regarding `C[C@@H](O)[C@H]1C(=O)N2C(C(=O)O)=C(S[C@@H]3CN[C@H](C(=O)N(C)C)C3)[C@H](C)[C@H]12` [Meropenem], in the assay with CRKP [2] (CRKP), the MIC of antibiotic was found to be 40 µM and the “FIC index (Auranofin)” value is reported as 0.625. Further, in the assay with CRKP [2], the “FIC index (Au10)” value amounted to 0.35 and the “FIC index (Au17)” value amounted to 0.45.
